Reference: ChEMBL document CHEMBL3797089, “Morusin Induces TRAIL Sensitization by Regulating EGFR and DR5 in Human Glioblastoma Cells” (J Nat Prod, 2016)
Calls of active or inactive are those of the source.

Key:
[1] = tested on: U-87 MG; assay: Induction of DR5 expression in human U87MG cells at 25 uM after 24 hrs by FITC-conjugated flow cytometric analysis; assay type: functional, cell-based; conditions: U-87MG ATCC
How it was run: (§1)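 Cells given 25 μM morusin for 24 h, then stained on ice for 30 min with 0.5 μg/mL FITC-conjugated anti-DR4, anti-DR5 or isotype IgG in FACS buffer. Surface expression read by flow cytometry.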

[2] = Reduction of survivin expression in human U373MG cells after 24 hrs by Western blot analysis; assay type: functional, cell-based; conditions: U-373MG ATCC
How it was run: (§2)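 U87MG (MEM) and U373MG (RPMI) cells were given graded morusin concentrations for 24 h. Whole-cell extracts were immunoblotted for anti-apoptotic proteins, with β-actin as loading control.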

[3] = Reduction of EGFR expression in human U251MG cells at 25 uM after 24 hrs by Western blot analysis; assay type: functional, cell-based; conditions: U-251
How it was run: (§3)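 LN18, U87MG, T98G, U251MG and U373MG glioblastoma cells were exposed to morusin for 24 h. Cells were maintained in DMEM, MEM or RPMI with 10% FBS at 37 °C and 5% CO2. Whole-cell lysates were Western blotted for receptor proteins, with β-actin as internal control.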

[4] = Cytotoxicity against human U251MG cells assessed as reduction in cell viability measured up to 20 uM after 24 hrs by MTT assay in presence of TRAIL; assay type: functional, U-251
How it was run: (§4)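 MTT viability. 3–5 × 10^3 cells/well, treated the next day with TRAIL 100 ng/mL plus increasing morusin concentrations for 24 h. 1 mg/mL MTT for 2 h at 37 °C, lysis overnight, OD 570 nm. Living-cell fractions were used for combination index analysis. Mean ± SD, at least three independent experiments.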

[5] = molecular target: Epidermal growth factor receptor (Homo sapiens) (UniProt P00533); assay: Inhibition of EGFR phosphorylation in human U87MG cells measured up to 25 uM after 24 hrs by Western blot analysis; assay type: cell-based; conditions: U-87MG ATCC
How it was run: (§5)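 Cells grown in MEM (U87MG) or RPMI (U373MG) with 10% FBS, 5% CO2, 37 °C. Treated for 24 h with the indicated concentrations of morusin (DMSO stock). Whole-cell lysates immunoblotted for phosphorylated and total proteins, with β-actin as internal control.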

[6] = tested on: T98G; assay: Induction of apoptosis in human T98G cells assessed as increase in cleaved caspase 9 levels at 2.5 uM after 24 hrs by Western blot analysis in presence of TRAIL; assay type: functional, cell-based
How it was run: (§6)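 U87MG and T98G given TRAIL 25 ng/mL plus morusin 2.5 μM together for 24 h; single-agent arms used TRAIL 50 ng/mL or morusin 5 μM. Lysates immunoblotted for cleaved caspase 3, 8, 9 and cleaved PARP, with β-actin as internal control.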

[7] = tested on: T98G; assay: Induction of apoptosis in human T98G cells assessed as increase in cleaved caspase 8 levels at 2.5 uM after 24 hrs by Western blot analysis in presence of TRAIL; assay type: functional, cell-based; how it was run: as §6
[8] = Stability in human U87MG cells assessed as compound remaining at 10 uM after 24 hrs; assay type: ADME, cell-based, U-87MG ATCC; conditions: read-out: Stability
[9] = tested on: U373 MG; assay: Effect on cIAP1 expression in human U373MG cells at 12 to 25 uM after 24 hrs by Western blot analysis; assay type: functional, cell-based; conditions: U-373MG ATCC
How it was run: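 U87MG and U373MG exposed to a range of morusin concentrations for 24 h. Whole-cell extracts immunoblotted for cIAP1, with β-actin as internal control.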

[10] = Reduction of PDGFR expression in human LN18 cells at 25 uM after 24 hrs by Western blot analysis; assay type: functional, cell-based; conditions: LN-18; how it was run: as §3
[11] = tested on: T98G; assay: Reduction of PDGFR expression in human T98G cells at 25 uM after 24 hrs by Western blot analysis; assay type: functional, cell-based; how it was run: as §3
[12] = tested on: U-87 MG; assay: Induction of apoptosis in human U87MG cells assessed as increase in cleaved caspase 8 levels at 2.5 uM after 24 hrs by Western blot analysis in presence of TRAIL; assay type: functional, cell-based; conditions: U-87MG ATCC; how it was run: as §6
[13] = Cytotoxicity against human U373MG cells assessed as reduction in cell viability after 24 hrs by MTT assay; assay type: functional, cell-based, U-373MG ATCC; conditions: U373 MG
How it was run: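 Seeded 3–5 × 10^3 cells/well, treated the next day with a range of morusin (DMSO stock) for 24 h, 37 °C, 5% CO2. Then fresh medium with 1 mg/mL MTT for 2 h at 37 °C, lysis buffer overnight at 37 °C, OD 570 nm. Mean ± SD from at least three independent experiments in triplicate.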

[14] = tested on: U373 MG; assay: Effect on DR4 expression in human U373MG cells upto 25 uM after 24 hrs by Western blot analysis; assay type: functional, cell-based; conditions: U-373MG ATCC
How it was run: (§7)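 Cells exposed to a range of morusin concentrations for 24 h. Cell extracts immunoblotted for DR4, DR5, DcR1 and DcR2, with β-actin as internal control and HRP-conjugated secondary antibodies (1:5000).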

[15] = tested on: U-87 MG; assay: Induction of apoptosis in human U87MG cells assessed as increase in cleaved PARP levels at 2.5 uM after 24 hrs by Western blot analysis in presence of TRAIL; assay type: functional, cell-based; conditions: U-87MG ATCC; how it was run: as §6
[16] = tested on: T98G; assay: Cytotoxicity against human T98G cells assessed as reduction in cell viability measured up to 20 uM after 24 hrs by MTT assay in presence of TRAIL; assay type: functional; how it was run: as §4
[17] = tested on: U-87 MG; assay: Effect on cIAP1 expression in human U87MG cells at 25uM after 3 to 18 hrs by Western blot analysis; assay type: functional, cell-based; conditions: U-87MG ATCC
How it was run: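 Time course: U87MG and U373MG cells held at 25 μM morusin for the times indicated. Extracts immunoblotted (cIAP1 or DR5), with β-actin as loading control.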

[18] = molecular target: Signal transducer and activator of transcription 3 (Homo sapiens) (UniProt P40763); assay: Inhibition of STAT3 phosphorylation in human U87MG cells measured up to 25 uM after 24 hrs by Western blot analysis; assay type: cell-based; conditions: U-87MG ATCC; how it was run: as §5
[19] = Reduction of XIAP expression in human U87MG cells after 24 hrs by Western blot analysis; assay type: functional, cell-based; conditions: U-87MG ATCC; how it was run: as §2
[20] = molecular target: Signal transducer and activator of transcription 3 (Homo sapiens) (UniProt P40763); assay: Inhibition of STAT3 phosphorylation in human U373MG cells measured up to 25 uM after 24 hrs by Western blot analysis; assay type: cell-based; conditions: U-373MG ATCC; how it was run: as §5
[21] = Reduction of XIAP mRNA expression in human U87MG cells after 24 hrs by RT-qPCR analysis; assay type: functional, cell-based; conditions: U-87MG ATCC
How it was run: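 U87MG cells were treated with graded morusin for 24 h. Total RNA was extracted with TRI Reagent, and 1 μg was reverse transcribed. XIAP and survivin mRNA were quantified by RT-qPCR, normalized to GAPDH. Results are mean ± SD from at least three independent experiments; unpaired t-test.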

[22] = tested on: U-87 MG; assay: Induction of DR4 expression in human U87MG cells at 25 uM after 24 hrs by FITC-conjugated flow cytometric analysis; assay type: functional, cell-based; conditions: U-87MG ATCC; how it was run: as §1
[23] = tested on: U-251; assay: Induction of DR4 expression in human U251MG cells at 25 uM after 24 hrs by FITC-conjugated flow cytometric analysis; assay type: functional, cell-based; how it was run: as §1
[24] = Reduction of PDGFR expression in human U251MG cells at 25 uM after 24 hrs by Western blot analysis; assay type: functional, cell-based; conditions: U-251; how it was run: as §3
[25] = tested on: U-87 MG; assay: Effect on DcR1 expression in human U87MG cells upto 25 uM after 24 hrs by Western blot analysis; assay type: functional, cell-based; conditions: U-87MG ATCC; how it was run: as §7
[26] = tested on: T98G; assay: Induction of apoptosis in human T98G cells assessed as increase in cleaved caspase 3 levels at 2.5 uM after 24 hrs by Western blot analysis in presence of TRAIL; assay type: functional, cell-based; how it was run: as §6
[27] = tested on: U-251; assay: Effect on DR4 expression in human U251MG cells upto 25 uM after 24 hrs by Western blot analysis; assay type: functional, cell-based; how it was run: as §7

Signal transducer and activator of transcription 3 (Homo sapiens), sequence (P40763 whole entry): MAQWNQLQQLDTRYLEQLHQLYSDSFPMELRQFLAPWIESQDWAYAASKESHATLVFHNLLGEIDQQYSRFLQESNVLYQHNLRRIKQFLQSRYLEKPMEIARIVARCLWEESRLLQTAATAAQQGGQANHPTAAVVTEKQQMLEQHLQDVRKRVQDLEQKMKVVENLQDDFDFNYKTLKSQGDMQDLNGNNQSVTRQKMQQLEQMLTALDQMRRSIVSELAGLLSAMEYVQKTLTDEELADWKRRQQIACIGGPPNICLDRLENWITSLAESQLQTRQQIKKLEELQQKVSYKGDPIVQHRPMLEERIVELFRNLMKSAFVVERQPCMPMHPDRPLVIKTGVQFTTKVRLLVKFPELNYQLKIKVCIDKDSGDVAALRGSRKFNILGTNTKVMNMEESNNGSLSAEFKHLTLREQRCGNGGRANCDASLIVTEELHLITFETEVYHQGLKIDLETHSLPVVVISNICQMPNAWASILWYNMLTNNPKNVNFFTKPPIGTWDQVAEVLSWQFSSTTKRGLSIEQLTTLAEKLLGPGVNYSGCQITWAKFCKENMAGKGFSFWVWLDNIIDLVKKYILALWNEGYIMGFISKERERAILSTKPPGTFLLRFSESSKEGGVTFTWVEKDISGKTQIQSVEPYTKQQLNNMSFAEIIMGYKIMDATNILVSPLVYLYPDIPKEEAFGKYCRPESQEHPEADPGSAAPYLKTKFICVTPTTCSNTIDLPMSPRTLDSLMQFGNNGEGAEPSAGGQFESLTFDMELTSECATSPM
Epidermal growth factor receptor (Homo sapiens), sequence (P00533 whole entry): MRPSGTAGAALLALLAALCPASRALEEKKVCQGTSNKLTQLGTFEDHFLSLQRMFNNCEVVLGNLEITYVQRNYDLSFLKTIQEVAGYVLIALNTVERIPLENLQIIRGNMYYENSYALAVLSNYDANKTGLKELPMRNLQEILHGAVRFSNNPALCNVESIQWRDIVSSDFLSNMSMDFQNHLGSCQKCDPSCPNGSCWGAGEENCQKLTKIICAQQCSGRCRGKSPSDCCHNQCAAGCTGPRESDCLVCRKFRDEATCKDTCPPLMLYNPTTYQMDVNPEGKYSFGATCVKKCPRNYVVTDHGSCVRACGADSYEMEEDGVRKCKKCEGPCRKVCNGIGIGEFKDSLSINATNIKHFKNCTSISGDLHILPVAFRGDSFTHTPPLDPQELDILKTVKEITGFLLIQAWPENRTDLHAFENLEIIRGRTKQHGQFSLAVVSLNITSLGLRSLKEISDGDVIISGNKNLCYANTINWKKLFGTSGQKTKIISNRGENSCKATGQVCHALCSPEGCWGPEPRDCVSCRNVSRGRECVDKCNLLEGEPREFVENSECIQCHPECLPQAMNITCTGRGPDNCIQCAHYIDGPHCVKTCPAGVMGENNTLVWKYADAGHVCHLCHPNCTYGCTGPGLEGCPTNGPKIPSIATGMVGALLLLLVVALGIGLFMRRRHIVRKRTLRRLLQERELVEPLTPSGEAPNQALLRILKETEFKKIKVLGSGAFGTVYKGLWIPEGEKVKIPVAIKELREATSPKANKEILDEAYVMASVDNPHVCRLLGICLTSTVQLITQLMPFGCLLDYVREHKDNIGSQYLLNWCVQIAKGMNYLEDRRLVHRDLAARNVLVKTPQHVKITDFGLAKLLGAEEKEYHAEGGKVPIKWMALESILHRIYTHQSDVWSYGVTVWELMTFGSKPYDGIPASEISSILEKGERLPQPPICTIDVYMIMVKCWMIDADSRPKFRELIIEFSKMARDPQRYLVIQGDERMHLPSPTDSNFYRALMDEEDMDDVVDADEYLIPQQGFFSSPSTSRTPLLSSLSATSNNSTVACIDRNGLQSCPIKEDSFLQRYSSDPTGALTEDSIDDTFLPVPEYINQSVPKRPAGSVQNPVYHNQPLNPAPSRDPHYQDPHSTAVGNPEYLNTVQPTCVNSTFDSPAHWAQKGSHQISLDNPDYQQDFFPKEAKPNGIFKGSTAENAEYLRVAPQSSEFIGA

CC(C)=CCc1c(-c2ccc(O)cc2O)oc2c3c(cc(O)c2c1=O)OC(C)(C)C=C3 [MORUSIN]
<0.8: CI [4] | CI [16]
active: Activity [1] | inhibition [2] Dose-dependent effect | Activity [3] | inhibition [5] | Activity [6] | Activity [7] | Activity [10] | Activity [11] | Activity [12] | Activity [15] | inhibition [18] | inhibition [19] Dose-dependent effect | inhibition [20] | Activity [21] Dose-dependent effect | Activity [24] | Activity [26]
24 µM: IC50 [13]
inactive: Activity [9] | Activity [14] | Activity [17] | Activity [22] | Activity [23] | Activity [25] | Activity [27]
> 94%: remaining at 24 h, 10 µM [8]
